In ChEMBL document CHEMBL1131769, “Orally bioavailable nonpeptide vitronectin receptor antagonists with efficacy in an osteoporosis model” (Bioorg Med Chem Lett, 1999):

Key:
[1] = molecular target: T1, Integrin alpha-V/beta-3 (Homo sapiens, UniProt P05106+P06756); assay: Binding affinity for non-peptide Vitronectin receptor (alpha V beta 3); assay type: protein-complex assay
Procedure, shortened: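 Competitive binding to human αvβ3, with 3H-SK&F 107260 as the displaced radioligand. Ki is the mean of two to three separate experiments.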

[2] = species on record: Homo sapiens; assay: In vitro inhibitory activity against human platelet aggregation; assay type: functional
Procedure, shortened: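 Inhibition of ADP-induced aggregation in human platelet-rich plasma.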

[3] = molecular target: Integrin alpha-5/beta-1 (Homo sapiens); assay: Binding affinity for alpha 5 beta 1 receptor
[4] = Half-life was determined; assay type: ADME, organism-based; details: rat, in vivo
Procedure, shortened: (§1)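 Rat pharmacokinetics from plasma concentration–time data in two to three separate animals, by non-compartmental analysis. Oral bioavailability was taken from dose-normalized i.v. and p.o. AUC values.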

[5] = molecular target: Integrin alpha-IIb/beta-3 (Homo sapiens, UniProt P05106+P08514); assay: Binding affinity for alpha IIb beta3 integrin; assay type: protein-complex assay
Sequence of Integrin alpha-IIb/beta-3 (P05106 27-788 limits assumed): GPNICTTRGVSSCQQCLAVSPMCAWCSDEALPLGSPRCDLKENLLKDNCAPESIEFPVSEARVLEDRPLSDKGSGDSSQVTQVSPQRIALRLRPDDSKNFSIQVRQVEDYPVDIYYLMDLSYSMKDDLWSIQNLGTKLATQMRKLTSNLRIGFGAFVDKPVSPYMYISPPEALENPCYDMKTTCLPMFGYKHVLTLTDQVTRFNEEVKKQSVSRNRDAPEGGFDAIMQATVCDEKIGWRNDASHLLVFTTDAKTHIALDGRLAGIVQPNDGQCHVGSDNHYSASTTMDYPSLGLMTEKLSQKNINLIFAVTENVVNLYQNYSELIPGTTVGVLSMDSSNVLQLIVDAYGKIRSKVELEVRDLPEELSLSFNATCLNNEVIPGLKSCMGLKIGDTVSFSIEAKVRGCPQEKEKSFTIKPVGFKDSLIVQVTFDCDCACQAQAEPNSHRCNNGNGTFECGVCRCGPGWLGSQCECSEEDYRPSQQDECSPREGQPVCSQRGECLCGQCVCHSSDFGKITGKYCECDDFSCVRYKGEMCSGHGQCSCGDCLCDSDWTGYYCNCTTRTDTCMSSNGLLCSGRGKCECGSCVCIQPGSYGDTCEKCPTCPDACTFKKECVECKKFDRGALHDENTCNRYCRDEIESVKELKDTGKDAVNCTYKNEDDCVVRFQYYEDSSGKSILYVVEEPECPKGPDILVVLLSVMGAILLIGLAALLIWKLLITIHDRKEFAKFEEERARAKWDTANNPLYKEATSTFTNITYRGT
Sequence of Integrin alpha-IIb/beta-3 (P08514 32-887 limits assumed): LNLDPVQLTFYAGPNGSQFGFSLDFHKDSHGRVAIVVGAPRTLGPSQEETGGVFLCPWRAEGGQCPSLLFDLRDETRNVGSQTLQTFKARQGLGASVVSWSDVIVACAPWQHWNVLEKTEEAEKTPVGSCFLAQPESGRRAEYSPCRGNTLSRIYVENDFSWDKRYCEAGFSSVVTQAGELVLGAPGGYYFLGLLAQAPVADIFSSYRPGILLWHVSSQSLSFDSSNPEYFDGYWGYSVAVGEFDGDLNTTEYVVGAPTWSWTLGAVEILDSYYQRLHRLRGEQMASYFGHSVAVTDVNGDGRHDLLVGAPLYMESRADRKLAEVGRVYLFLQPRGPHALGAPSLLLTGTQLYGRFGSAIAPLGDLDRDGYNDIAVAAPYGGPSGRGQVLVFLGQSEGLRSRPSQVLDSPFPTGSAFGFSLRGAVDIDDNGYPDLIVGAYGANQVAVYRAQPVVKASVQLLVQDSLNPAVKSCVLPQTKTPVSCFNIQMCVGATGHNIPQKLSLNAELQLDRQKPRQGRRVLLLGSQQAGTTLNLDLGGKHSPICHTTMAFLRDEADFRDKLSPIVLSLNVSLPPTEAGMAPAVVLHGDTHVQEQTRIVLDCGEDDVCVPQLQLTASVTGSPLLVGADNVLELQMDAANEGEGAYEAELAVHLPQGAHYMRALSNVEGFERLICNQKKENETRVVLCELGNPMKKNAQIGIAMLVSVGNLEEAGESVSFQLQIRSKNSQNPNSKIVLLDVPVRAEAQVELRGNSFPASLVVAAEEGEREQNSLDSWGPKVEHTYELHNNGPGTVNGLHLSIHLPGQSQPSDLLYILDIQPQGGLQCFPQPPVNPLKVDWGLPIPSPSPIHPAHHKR
Sequence of Integrin alpha-IIb/beta-3 (P08514 891-1039 limits assumed): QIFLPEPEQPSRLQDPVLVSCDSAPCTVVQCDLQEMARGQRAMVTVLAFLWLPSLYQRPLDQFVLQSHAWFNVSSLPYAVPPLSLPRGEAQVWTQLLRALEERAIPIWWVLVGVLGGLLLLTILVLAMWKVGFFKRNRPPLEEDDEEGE
Procedure, shortened: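 Competitive binding to human αIIbβ3, with 3H-SK&F 107260 as the displaced ligand. Ki is the mean of two to three separate experiments.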

[6] = species on record: Homo sapiens; assay: In vitro inhibitory activity determined by human osteoclast resorption assay; assay type: functional
[7] = Oral bioavailability in rat; assay type: ADME, organism-based; details: in vivo; procedure, shortened: as §1
[8] = molecular target: T1, Integrin alpha-V/beta-3; assay: Inhibition of HEK 293 cell adhesion to vitronectin by alpha V beta 3; assay type: cell-based, HEK293
Procedure, shortened: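 Cell-based αvβ3 affinity. HEK 293 cells transfected with human αvβ3 were tested for inhibition of adhesion of purified human vitronectin. IC50 is the mean of two experiments run in triplicate with an internal standard.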

[9] = Plasma clearance of the compound; assay type: ADME, organism-based; details: rat; procedure, shortened: as §1
[10] = molecular target: Integrin alpha-V/beta-5 (Homo sapiens, UniProt P06756+P18084); assay: Binding affinity for integrin alpha V beta 5 receptor; assay type: protein-complex assay
Sequence of Integrin alpha-V/beta-5 (P06756 31-889 limits assumed): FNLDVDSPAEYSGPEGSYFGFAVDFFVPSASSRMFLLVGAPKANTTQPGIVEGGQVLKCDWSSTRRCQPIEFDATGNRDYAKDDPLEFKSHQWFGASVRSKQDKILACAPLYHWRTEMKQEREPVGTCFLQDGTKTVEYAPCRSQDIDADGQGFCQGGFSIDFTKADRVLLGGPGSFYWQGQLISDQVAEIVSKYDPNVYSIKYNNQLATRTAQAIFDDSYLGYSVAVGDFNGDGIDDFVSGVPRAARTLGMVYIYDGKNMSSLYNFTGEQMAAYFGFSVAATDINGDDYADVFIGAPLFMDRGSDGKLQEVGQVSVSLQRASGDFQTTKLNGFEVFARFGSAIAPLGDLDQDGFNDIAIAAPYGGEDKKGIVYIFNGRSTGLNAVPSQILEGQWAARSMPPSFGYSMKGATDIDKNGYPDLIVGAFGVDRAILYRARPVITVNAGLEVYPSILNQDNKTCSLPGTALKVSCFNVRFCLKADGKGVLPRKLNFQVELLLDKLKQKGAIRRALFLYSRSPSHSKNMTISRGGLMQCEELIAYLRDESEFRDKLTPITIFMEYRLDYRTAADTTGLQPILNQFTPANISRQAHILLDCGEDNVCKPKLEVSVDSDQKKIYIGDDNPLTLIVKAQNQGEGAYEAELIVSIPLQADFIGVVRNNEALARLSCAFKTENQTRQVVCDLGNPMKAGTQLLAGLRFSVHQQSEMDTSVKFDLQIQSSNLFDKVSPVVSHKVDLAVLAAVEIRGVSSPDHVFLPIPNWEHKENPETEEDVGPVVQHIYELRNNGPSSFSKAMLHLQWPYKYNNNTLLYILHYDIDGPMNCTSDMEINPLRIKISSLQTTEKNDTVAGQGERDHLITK
Sequence of Integrin alpha-V/beta-5 (P06756 891-1048 limits assumed): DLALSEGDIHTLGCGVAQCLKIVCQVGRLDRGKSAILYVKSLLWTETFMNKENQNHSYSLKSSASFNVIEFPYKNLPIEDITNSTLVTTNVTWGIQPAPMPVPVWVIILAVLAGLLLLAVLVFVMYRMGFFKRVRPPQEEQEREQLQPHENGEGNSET
Sequence of Integrin alpha-V/beta-5 (P18084 24-799 limits assumed): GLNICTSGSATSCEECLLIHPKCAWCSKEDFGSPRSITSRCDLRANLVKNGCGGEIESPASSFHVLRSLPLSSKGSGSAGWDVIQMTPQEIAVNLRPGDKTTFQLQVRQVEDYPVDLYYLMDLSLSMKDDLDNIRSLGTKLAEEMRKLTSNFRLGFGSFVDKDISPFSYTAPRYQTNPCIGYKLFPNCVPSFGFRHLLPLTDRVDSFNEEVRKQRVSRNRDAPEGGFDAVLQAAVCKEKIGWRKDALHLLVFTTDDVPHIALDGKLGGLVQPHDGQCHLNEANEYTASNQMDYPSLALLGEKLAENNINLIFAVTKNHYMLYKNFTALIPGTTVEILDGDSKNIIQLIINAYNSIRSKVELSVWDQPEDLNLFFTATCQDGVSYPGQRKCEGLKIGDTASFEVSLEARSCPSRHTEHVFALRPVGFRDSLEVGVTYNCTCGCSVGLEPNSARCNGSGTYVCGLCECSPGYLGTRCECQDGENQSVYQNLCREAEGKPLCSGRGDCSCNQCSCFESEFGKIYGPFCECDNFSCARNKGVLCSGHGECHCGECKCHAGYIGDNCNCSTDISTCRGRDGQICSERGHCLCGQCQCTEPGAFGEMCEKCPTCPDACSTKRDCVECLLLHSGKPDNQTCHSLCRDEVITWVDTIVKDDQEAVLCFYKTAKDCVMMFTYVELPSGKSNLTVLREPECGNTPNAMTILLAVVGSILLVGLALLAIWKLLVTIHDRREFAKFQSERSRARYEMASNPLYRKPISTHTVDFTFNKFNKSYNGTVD

[11] = system: Rattus norvegicus; assay: In vivo inhibitory activity against bone resorption of calcium response determined in thyroidparathyroidectomized rat model at 2.53 mg/kg/hr after 6 hr; assay type: functional
Procedure, shortened: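 Thyroparathyroidectomized rats received compound by continuous i.v. infusion at 2.53 mg/kg/hr. Inhibition of the calcemic response was read after 6 hr.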

T1 sequence (P05106 27-788 limits assumed): as the sequence (P05106 27-788 limits assumed) above
T1 sequence (P06756 31-889 limits assumed): as the sequence (P06756 31-889 limits assumed) above
T1 sequence (P06756 891-1048 limits assumed): as the sequence (P06756 891-1048 limits assumed) above

| Structure (SMILES) | Ki [1] | IC50 [2] | Ki [3] | half-life [4] | Ki [5] | IC50 [6] | bioavailability [7] | IC50 [8] | clearance [9] | Ki [10] | inhibition in vivo at 2.53 mg/kg/hr [11] |
| --- | --- | --- | --- | --- | --- | --- | --- | --- | --- | --- | --- |
| O=C(O)C[C@H]1Cc2ccc(OCCCNc3ccccn3)cc2Cc2ccccc21 | 550 nM |  |  |  |  |  |  |  |  |  |  |
| CN(Cc1nc2ccccc2[nH]1)C(=O)c1ccc2c(c1)CN(C)C(=O)[C@H](CC(=O)O)N2 |  |  |  | 9 min |  |  | 3% |  |  |  |  |
| CN(Cc1nc2ccccc2[nH]1)C(=O)c1ccc2c(c1)Cc1ccccc1C(CC(=O)O)C2 (stereo not given) | 23 nM |  |  |  | > 50 µM |  |  | 1800 nM |  |  |  |

Further lines, with some results ahead:

| Ki [1] | IC50 [2] | Ki [3] | half-life [4] | Ki [5] | IC50 [6] | bioavailability [7] | IC50 [8] | clearance [9] | Ki [10] | Structure (SMILES) | inhibition in vivo at 2.53 mg/kg/hr [11] |
| --- | --- | --- | --- | --- | --- | --- | --- | --- | --- | --- | --- |
| 4 nM | > 200 µM | 18 µM | 181 min | 9 µM | 48 nM | 100% | 60 nM | 3 mL/min/kg | 1.3 nM | O=C(O)C[C@@H]1Cc2ccc(OCCCNc3ccccn3)cc2Cc2ccccc21 | 85% |
| 8 nM |  |  |  | 30 µM |  |  | 65 nM |  |  | O=C(O)CC1Cc2ccc(OCCCNc3ccccn3)cc2Cc2ccccc21 (stereo not given) |  |
